Measurements from ChEMBL document CHEMBL1131800, “Novel carbonic anhydrase isozymes I, II and IV activators incorporating sulfonyl-histamino moieties” (Bioorg Med Chem Lett, 1999).

How the values were obtained:
[1] = target: Carbonic anhydrase 2 (Homo sapiens) (UniProt P00918); experiment: In vitro binding affinity against human carbonic anhydrase II (hCA-II human cloned isozyme).
How it was run: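 Human cloned CA II (3.5 nM) preincubated 10 min at room temperature with activator, then esterase assay following 4-nitrophenolate formation (ε 18,400 M-1·cm-1) at pH 7.40. Nonenzymatic hydrolysis was subtracted. Activator was diluted in water from a 1 mM stock down to 0.1 nM. Activation constant Ka is the mean of at least three determinations.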

[2] = target: T1, Carbonic anhydrase 4 (Bos taurus) (UniProt Q95323); experiment: In vitro […] activity against bovine carbonic anhydrase IV (bCA IV) purified from lung microsomes.
T1 sequence (whole entry): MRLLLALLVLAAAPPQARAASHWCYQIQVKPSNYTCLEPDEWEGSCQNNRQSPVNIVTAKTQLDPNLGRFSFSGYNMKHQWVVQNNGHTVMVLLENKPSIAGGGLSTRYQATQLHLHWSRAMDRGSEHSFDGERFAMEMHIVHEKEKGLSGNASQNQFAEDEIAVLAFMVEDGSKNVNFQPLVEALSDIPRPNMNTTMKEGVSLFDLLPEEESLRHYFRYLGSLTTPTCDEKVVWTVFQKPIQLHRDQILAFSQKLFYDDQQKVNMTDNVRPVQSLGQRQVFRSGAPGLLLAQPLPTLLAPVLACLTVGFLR
How it was run: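 Bovine lung microsomal CA IV (31 nM) was preincubated 10 min at room temperature with activator, then assayed by the esterase method. 4-Nitrophenolate formation was measured at pH 7.40 (ε 18,400 M-1·cm-1), minus the uncatalysed rate. Activator came from a 1 mM aqueous stock diluted to 0.1 nM. Ka is the mean of ≥3 runs.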

[3] = target: Carbonic anhydrase 1 (Homo sapiens) (UniProt P00915); experiment: In vitro binding affinity against human carbonic anhydrase I (hCA-I human cloned isozyme).
Chain of Carbonic anhydrase 1 (Homo sapiens) (P00915 2-261 limits assumed): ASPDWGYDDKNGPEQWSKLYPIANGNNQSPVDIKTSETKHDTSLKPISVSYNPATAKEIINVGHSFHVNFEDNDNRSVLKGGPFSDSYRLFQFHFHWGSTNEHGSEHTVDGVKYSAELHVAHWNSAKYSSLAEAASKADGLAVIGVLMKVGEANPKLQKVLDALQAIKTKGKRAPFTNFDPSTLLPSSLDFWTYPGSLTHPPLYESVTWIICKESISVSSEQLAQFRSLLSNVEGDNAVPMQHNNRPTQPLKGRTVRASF
How it was run: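 Human cloned CA I (12 nM) preincubated 10 min at room temperature with activator, then esterase assay on 4-nitrophenyl ester hydrolysis. Read-out was 4-nitrophenolate (ε 18,400 M-1·cm-1) at pH 7.40, with nonenzymatic rate subtracted. Activator stock was 1 mM in distilled-deionized water, diluted down to 0.1 nM. Ka is the mean of ≥3 determinations.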

SMILES | Ka [1] | Ka [2] | Ka [3]
O=C(NCCc1c[nH]cn1)NS(=O)(=O)c1ccc(Cl)cc1 | 0.08 µM | 0.01 µM | 0.003 µM
O=C(O)c1cccc(S(=O)(=O)NCCc2c[nH]cn2)c1 | 0.5 µM | 0.07 µM | 0.05 µM
COc1ccc(S(=O)(=O)NCCc2c[nH]cn2)cc1 | 22 µM | 6.5 µM | 0.2 µM
O=C(O)c1c(Br)c(Br)c(Br)c(Br)c1S(=O)(=O)NCCc1c[nH]cn1 | 0.3 µM | 0.1 µM | 0.05 µM
O=C(NCCc1c[nH]cn1)NS(=O)(=O)c1ccc(F)cc1 | 0.09 µM | 0.02 µM | 0.004 µM
O=[N+]([O-])c1ccccc1S(=O)(=O)NCCc1c[nH]cn1 | 8 µM | 1.6 µM | 0.13 µM
O=[N+]([O-])c1ccc(S(=O)(=O)NCCc2c[nH]cn2)cc1Cl | 6 µM | 1.4 µM | 0.12 µM
O=S(=O)(NCCc1c[nH]cn1)c1ccccc1 | 30 µM | 5 µM | 0.21 µM
O=S(=O)(NCCc1c[nH]cn1)c1cccs1 | 5 µM | 1.1 µM | 0.09 µM
O=S(=O)(NCCc1c[nH]cn1)c1cc(Cl)ccc1Cl | 5 µM | 0.1 µM | 0.08 µM
O=S(=O)(NCCc1c[nH]cn1)C(Cl)(Cl)Cl | 13 µM | 3.6 µM | 0.018 µM
O=C(O)c1ccc(S(=O)(=O)NCCc2c[nH]cn2)cc1 | 0.8 µM | 0.1 µM | 0.06 µM
O=C(O)c1ccccc1S(=O)(=O)NCCc1c[nH]cn1 | 1.2 µM | 0.12 µM | 0.06 µM
O=S(=O)(NCCc1c[nH]cn1)c1cc(Cl)cc(Cl)c1O | 7 µM | 0.09 µM | 0.1 µM
O=S(=O)(NCCc1c[nH]cn1)c1ccc2ccccc2c1 | 9 µM | 3.5 µM | 0.24 µM
CC(=O)Nc1ccc(S(=O)(=O)NCCc2c[nH]cn2)cc1 | 20 µM | 6 µM | 0.21 µM
CN(C)c1cccc2c(S(=O)(=O)NCCc3c[nH]cn3)cccc12 | 9 µM | 3.2 µM | 0.28 µM
O=S(=O)(NCCc1c[nH]cn1)C(F)(F)C(F)(F)C(F)(F)C(F)(F)F | 0.9 µM | 0.05 µM | 0.01 µM
O=[N+]([O-])c1ccc(S(=O)(=O)NCCc2c[nH]cn2)cc1 | 10 µM | 1.8 µM | 0.14 µM
O=S(=O)(Cc1ccccc1)NCCc1c[nH]cn1 | 34 µM | 5.4 µM | 0.18 µM
Cc1ccc(S(=O)(=O)NC(=O)NCCc2c[nH]cn2)cc1 | 0.1 µM | 0.02 µM | 0.005 µM
O=S(=O)(NCCc1c[nH]cn1)c1c(F)c(F)c(F)c(F)c1F | 0.1 µM | 0.04 µM | 0.006 µM
O=S(=O)(NCCc1c[nH]cn1)c1ccc(I)cc1 | 10 µM | 3.2 µM | 0.08 µM
Cc1ccccc1S(=O)(=O)NC(=O)NCCc1c[nH]cn1 | 0.15 µM | 0.03 µM | 0.006 µM

Now from value to compound:

Ka [1] | Ka [2] | Ka [3] | SMILES
13 µM | 5.3 µM | 0.15 µM | CN(C)S(=O)(=O)NCCc1c[nH]cn1
125 µM | 41 µM | 2 µM | NCCc1c[nH]cn1
10 µM | 3.6 µM | 0.26 µM | O=S(=O)(NCCc1c[nH]cn1)c1cccc2ccccc12
9 µM | 1.5 µM | 0.12 µM | O=[N+]([O-])c1cccc(S(=O)(=O)NCCc2c[nH]cn2)c1
13 µM | 2.5 µM | 0.1 µM | O=S(=O)(NCCc1c[nH]cn1)c1ccc(Cl)cc1
14 µM | 4.1 µM | 0.13 µM | Nc1ccc(S(=O)(=O)NCCc2c[nH]cn2)cc1
1.2 µM | 0.15 µM | 0.013 µM | O=S(=O)(NCCc1c[nH]cn1)C(F)(F)F
28 µM | 7 µM | 0.24 µM | Cc1ccc(S(=O)(=O)NCCc2c[nH]cn2)cc1
0.5 µM | 0.03 µM | 0.007 µM | O=S(=O)(NCCc1c[nH]cn1)C(F)(F)C(F)(F)C(F)(F)C(F)(F)C(F)(F)C(F)(F)C(F)(F)C(F)(F)F
15 µM | 5.4 µM | 0.17 µM | CC1(C)C2CCC1(CS(=O)(=O)NCCc1c[nH]cn1)C(=O)C2 (stereo unspecified)
12 µM | 2.4 µM | 0.11 µM | O=S(=O)(NCCc1c[nH]cn1)c1ccc(F)cc1
10 µM | 3 µM | 0.09 µM | O=S(=O)(NCCc1c[nH]cn1)c1ccc(Br)cc1
35 µM | 5.9 µM | 0.25 µM | Cc1cc(C)c(S(=O)(=O)NCCc2c[nH]cn2)c(C)c1
